# Measurements: ChEMBL document CHEMBL1137700, “New transition metal ion complexes with benzimidazole-5-carboxylic acid hydrazides with antitumor activity” (Eur J Med Chem, 2009)
# How the values were obtained:
# MCF7 = assay: Cytotoxicity against human MCF7 cells after 72 hrs by Alamar Blue assay; type: functional, cell-based; details: MCF7, 72 h
# How it was run: (§1)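 Cells seeded and grown at 37 °C under 5% CO2 for 24 h, then compounds in DMSO added in duplicate wells. Exposure 72 h at 37 °C, then media replaced with fresh media plus AlamarBlue and fluorescence read. Growth was computed from mean fluorescence at time zero, after 72 h with test substance, and after 72 h with vehicle control. IC50 derived.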
# A549 = assay: Cytotoxicity against human A549 cells after 72 hrs by Alamar Blue assay; type: functional, cell-based; details: A549, 72 h; how it was run: as §1
Structure (SMILES),IC50 (MCF7),IC50 (A549)
COC(=O)c1cccc2oc(-c3cccc4oc(-c5ccccc5O)nc34)nc12,1.4 µM,2 µM
Cc1nc2cc(C(=O)O)ccc2[nH]1,> 100 µM,> 100 µM
CC(C)=NNC(=O)c1ccc2[nH]c(C)nc2c1,> 100 µM,> 100 µM
Cc1nc2cc(C(=O)N/N=C\c3ccc(C)o3)c([N+](=O)[O-])cc2[nH]1,> 100 µM,> 100 µM
Cc1nc2cc(C(=O)N/N=C\c3ccccn3)c([N+](=O)[O-])cc2[nH]1,> 100 µM,> 100 µM
Cc1nc2cc(C(=O)NN)c([N+](=O)[O-])cc2[nH]1,> 100 µM,> 100 µM
CCOC(=O)c1ccc2[nH]c(C)nc2c1,62 µM,> 100 µM
CCOC(=O)c1cc2nc(C)[nH]c2cc1[N+](=O)[O-],> 100 µM,> 100 µM
Cc1nc2cc(C(=O)N/N=C\c3ccco3)c([N+](=O)[O-])cc2[nH]1,81 µM,> 100 µM
CC(C)=NNC(=O)c1cc2nc(C)[nH]c2cc1[N+](=O)[O-],> 100 µM,> 100 µM
CO[C@@]12[C@H](COC(N)=O)C3=C(C(=O)C(C)=C(N)C3=O)N1C[C@@H]1N[C@@H]12 [MITOMYCIN],0.2 µM,0.4 µM
Cc1nc2cc(C(=O)N/N=C\c3c[nH]c4ccccc34)c([N+](=O)[O-])cc2[nH]1,> 100 µM,> 100 µM
Cc1ccc(/C=N\NC(=O)c2cc3nc(C)[nH]c3cc2[N+](=O)[O-])cc1,3 µM,73 µM
CCN1CCN(C(=O)N[C@@H](C(=O)N[C@@H]2C(=O)N3C(C(=O)O)=C(CSc4nnnn4C)CS[C@H]23)c2ccc(O)cc2)C(=O)C1=O [CEFOPERAZONE],> 100 µM,> 100 µM
